What was measured:
[1] = Inhibition of His-tagged catalytic domain Trypanosoma brucei brucei PDEB1 expressed in baculovirus infected insect Sf21 cells
[2] = system: Trypanosoma brucei brucei; assay: Cytotoxicity against Trypanosoma brucei brucei at 100 uM
[3] = system: Trypanosoma brucei brucei; assay: Antitrypanosomal activity against blood stream Trypanosoma brucei brucei 427 after 48 hrs by Alamar blue assay; type: functional, organism-based; conditions: Trypanosoma brucei, 427, 48 h
[4] = Inhibition of His-tagged catalytic domain Trypanosoma brucei brucei PDEB2 expressed in baculovirus infected insect Sf21 cells
[5] = Inhibition of His-tagged catalytic domain Trypanosoma brucei brucei PDEB1 expressed in baculovirus infected insect Sf21 cells at 100 uM
Procedure, shortened: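 Inhibitor preincubated 10 min before substrate, final DMSO 2%, 5% or 10%. BioMol green phosphate read at 620nm. Initial-velocity change versus vehicle; mean of ≥3 independent experiments.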

[6] = Inhibition of His-tagged catalytic domain Trypanosoma brucei brucei PDEB1 expressed in baculovirus infected insect Sf21 cells at 10 uM
Procedure, shortened: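 Single-concentration screen of purified His-tagged TbrPDEB1 catalytic domain (0.25 µg) at 37°C in 10 mM Tris pH 7.4, 0.2 mg/ml BSA, 10 mM MgCl2, 25 µM cAMP and excess 5'-nucleotidase. Inhibitor in DMSO (2%, 5% or 10% final) preincubated 10 min before substrate. BioMol green phosphate read-out at 620 nm; percent inhibition of initial velocity versus vehicle control.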

Structure (SMILES)	IC50 [1] [µM]	EC50 [3] [µM]	IC50 [4] [µM]	also measured
COc1cc(C(=O)Nc2c(Cl)cncc2Cl)ccc1OC(C)=O	> 100	–	–	–
COc1cc(C(=O)Nc2c(Cl)cncc2Cl)cc(OC)c1OC	> 100	> 100	–	Activity [2]: 10%
CS(=O)(=O)Oc1ccc2c(NC(N)=O)c(C(=O)c3ccc(Cl)cc3Cl)oc2c1	> 10	–	> 10	–
CCCCOc1cc(C(=O)Nc2c(Cl)cncc2Cl)ccc1OC	7.7	17.7	14.3	–
COc1ccc(C(=O)Nc2c(Cl)cncc2Cl)cc1OC1CCCC1	4.7	9.57	11.4	inhibition [5]: > 50%
CCOc1cc(C(=O)Nc2c(Cl)cncc2Cl)ccc1OC	16.5	–	34	–
COc1cccc(Nc2c(C(N)=O)cnc3c(C)cc(S(=O)(=O)c4cccc(C(=O)N(C)C)c4)cc23)c1	–	–	–	inhibition [6]: > 50%
COc1ccc(C(=O)Nc2c(Cl)cncc2Cl)cc1OCc1ccccc1	12.5	10.1	11.2	–
CCCOc1cc(C(=O)Nc2c(Cl)cncc2Cl)ccc1OC	13.6	13	9.4	–
COc1cc2c(cc1OC)-c1c/c(=N\c3c(C)cc(C)cc3C)n(C)c(=O)n1CC2 [TREQUINSIN]	12	5.8	25.4	inhibition [5]: > 50%
O=C(Nc1c(Cl)cncc1Cl)c1ccc(OC(F)F)c(OCC2CC2)c1 [ROFLUMILAST]	> 100	–	–	–
COc1cc(Cl)c(C(=O)Nc2c(Cl)cncc2Cl)cc1OC	> 100	–	–	–
CCCCOc1cc(CC2CNC(=O)N2)ccc1OC (stereo unspecified) [RO-201724]	> 100	–	–	–
COc1ccc(C(=O)Nc2c(Cl)cncc2Cl)c(Cl)c1OC	> 100	–	–	–
COc1ccc(C2CNC(=O)C2)cc1OC1CCCC1 (stereo unspecified) [ROLIPRAM]	> 100	–	–	–
COc1cc2ncnc(N3CC[C@@H](Oc4cnc5ccccc5n4)C3)c2cc1OC	–	–	–	inhibition [5]: > 55%
CCOc1ccc(C(=O)Nc2c(Cl)cncc2Cl)cc1OCC	> 100	–	–	–
COc1ccc(C(=O)Nc2c(Cl)cncc2Cl)cc1OC	> 100	–	> 100	–
OCCN(CCO)c1nc(N2CCCCC2)c2nc(N(CCO)CCO)nc(N3CCCCC3)c2n1 [DIPYRIDAMOLE]	72	–	–	inhibition [5]: > 50%
Cc1noc(/C(=C/c2cccc(-c3cc(C(C)(C)S(C)(=O)=O)cc4cccnc34)c2)c2ccc(S(C)(=O)=O)cc2)n1	–	–	–	inhibition [6]: > 50%
COc1ccc(C(=O)Nc2c(Cl)cncc2Cl)cc1OC(C)C	> 30	27.6	> 30	–
